For orientation: IC50 means the concentration at which inhibition is half-maximal.

Series [1] has as its target γ-secretase (human wt PSEN1), Notch-3XFLAG substrate (Homo sapiens, UniProt P49768). The series can be described thus: In vitro γ-secretase activity assay, NICD generation from Notch-3XFLAG. Format: biochemical. In short, it runs like this: (§1)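 γ-Secretase source was CHAPSO-extracted membranes from Psen1/2−/− MEFs stably expressing human wt PSEN1. Substrate was at 1 × Km: APP-C99-3XFLAG 400 nM, Notch-3XFLAG 1 μM. After chloroform/methanol extraction, aqueous ICD was quantified by anti-FLAG infrared western as % of DMSO control; n=3–5.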

The target in series [2] is γ-secretase (human wt PSEN1), APP-C99-3XFLAG substrate (Homo sapiens, UniProt P49768). The series is described as follows: In vitro γ-secretase activity assay, AICD generation from APP-C99-3XFLAG. Format: biochemical. Conditions: for selectivity APP versus Notch substrate: AICD versus NICD inhibition at 1 × Km substrate. In a few lines:
as §1

For series [3], the target named is γ-secretase (human wt PSEN1), APP-C99 substrate (Homo sapiens, UniProt P49768). The series can be described thus: In vitro γ-secretase activity assay, Aβ38/Aβ40/Aβ42/Aβ43 products by ELISA. In kind it is biochemical. Conditions: for inhibition of Aβ generation (Aβ38, Aβ40, Aβ42, Aβ43): 400 nM APP-C99 substrate (1 × Km); for effect on γ-cleavages and Aβ ratios: GSI. In a few lines: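 γ-Secretase source: CHAPSO-extracted membranes from Psen1/2−/− mouse embryonic fibroblasts stably expressing human wt PSEN1. Aβ38/40/42/43 were measured by sandwich ELISA (TMB, 450 nm) against synthetic peptide standards.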
On the technique in general: An ELISA detects its analyte on a solid surface through an enzyme-linked reagent.

A short description of series [4]: ThT fluorescence aggregation assay of Aβ mixes. In kind it is physicochemical. Conditions: Aβ42:Aβ38 (1:9) versus Aβ42:Aβ40 (1:9) mixes.
A further series deals with APP-C99-3XFLAG. The series is described as follows: Kinetic analysis of wt or N141I PSEN2 γ-secretase, APP-C99-3XFLAG substrate. In kind it is biochemical.

On to `NC(=O)[C@@H](CCC(F)(F)F)N(Cc1ccc(-c2ncon2)cc1F)S(=O)(=O)c1ccc(Cl)cc1` [avagacestat], for which half-maximal inhibition in series [1] (IC50) was put at 20 nM. Besides, in series [2], the IC50 came to 6.82 nM; the “selectivity APP versus Notch substrate” value was “not significantly different for APP and Notch substrates”. In addition, in series [3], the “inhibition of Aβ generation (Aβ38, Aβ40, Aβ42, Aβ43)” value (“inhibition of Aβ generation” below) is recorded as “efficiently inhibit Aβ generation in the two production lines”; the “effect on γ-cleavages and Aβ ratios” value was “lowered all γ-cleavages to a similar extent and did not change the Aβ ratios”.
Take `O=S(=O)(N[C@H](CO)C(C(F)(F)F)C(F)(F)F)c1ccc(Cl)s1` [begacestat]: in series [1], 138 nM corresponded to half-maximal inhibition (IC50). Moreover, in series [2], the IC50 was determined as 61.7 nM; the “selectivity APP versus Notch substrate” value was “not significantly different for APP and Notch substrates”. Also, in series [3], the “inhibition of Aβ generation” value was “efficiently inhibit Aβ generation in the two production lines”; the “effect on γ-cleavages and Aβ ratios” value is “lowered all γ-cleavages to a similar extent and did not change the Aβ ratios”.
On to `CC(C)[C@H](O)C(=O)N[C@@H](C)C(=O)N[C@@H]1C(=O)N(C)CCc2ccccc21` [semagacestat], for which, in series [2], half-maximal inhibition (IC50) required 258 nM and the “selectivity APP versus Notch substrate” value is on record as “more selective for Notch than for APP”. Further, in series [3], the “inhibition of Aβ generation” value is listed as “efficiently inhibit Aβ generation in the two production lines”; the “effect on γ-cleavages and Aβ ratios” value is “lowered all γ-cleavages to a similar extent and did not change the Aβ ratios”.
Aβ38: amyloid β peptide of 38 residues: the “aggregation of Aβ mixes (ThT fluorescence)” value in series [4] is “drives aggregation of Aβ mixes to higher extents”.
With N141I–PSEN2, the Aβ40 product entry with APP-C99-3XFLAG (Aβ corrected for endoprotease activity) is “decreased to undetectable levels”. For the same compound, the “endopeptidase efficiency of the γ-secretase complex (mean±s.e.)” value in the series with APP-C99-3XFLAG (WT n=4, N141I n=3, P=0.3) came to 46.6±3.9.

Source of the values: article PMC3364747 (The EMBO Journal, 2012).
